Source: PubChem BioAssay (several laboratories)
Only some compounds are listed: those with a hit (about 2.6% of all), similar ones and a draw of the others.
FGF22 binding – binders of human FGF22 protein, primary screen, FGF22 synaptogenesis inhibitor project, biophysical, thermal shift, single point; Fibroblast growth factor 22 (Homo sapiens), Q9HCT0; activity (Tm shift, normalised), % at 9.99 µM; 1.5% of 340,000 active; recombinant FGF22 thermal shift, SYPRO orange fluorescence; percent of sucrose octasulfate shift, DMSO zero;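 active means mean Tm shift, scaled 0 neutral to 100 positive control, at about 1.3% or above, every replicate too, limit read from the data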
Casp6 inh – human caspase-6 inhibitors, primary screen, biochemical, VEID-R110 fluorescence, single point, set 2; AID 686996, 2013; 0.53% of 350,000 active; P55212; purified caspase-6, Z-VEID-R110 cleavage fluorescence; inhibition, % at 12.5 µM;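 active means mean inhibition across replicates at least about 35%, with every replicate also reaching that limit, limit read from the data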;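 further: 0% = median of neutral control wells and 100% = no fluorescence left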
Target sequence (P55212 24-179 limits assumed): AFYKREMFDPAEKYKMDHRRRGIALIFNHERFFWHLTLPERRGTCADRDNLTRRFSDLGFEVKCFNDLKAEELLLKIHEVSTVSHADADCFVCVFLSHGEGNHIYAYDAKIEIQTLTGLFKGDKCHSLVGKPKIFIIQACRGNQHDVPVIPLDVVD
Target sequence (P55212 194-293 limits assumed): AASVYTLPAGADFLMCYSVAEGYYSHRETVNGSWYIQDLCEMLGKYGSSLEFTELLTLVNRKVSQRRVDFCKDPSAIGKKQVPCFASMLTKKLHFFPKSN
UCH37 inh – inhibitors of human UCH37 deubiquitinase, primary screen, biochemical, Ub-AMC cleavage, fluorescence | inhibition, % (test concentration not listed) | 0.33% of 330,000 active | purified proteasome/UCH37 | AID 588478, 2011;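 active means mean inhibition over replicate wells above about 20%, limit read from the data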;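 further: 0% = compound-free wells with enzyme and 100% = wells lacking proteasome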
Target sequence (Q9Y5K5 whole entry, looked up): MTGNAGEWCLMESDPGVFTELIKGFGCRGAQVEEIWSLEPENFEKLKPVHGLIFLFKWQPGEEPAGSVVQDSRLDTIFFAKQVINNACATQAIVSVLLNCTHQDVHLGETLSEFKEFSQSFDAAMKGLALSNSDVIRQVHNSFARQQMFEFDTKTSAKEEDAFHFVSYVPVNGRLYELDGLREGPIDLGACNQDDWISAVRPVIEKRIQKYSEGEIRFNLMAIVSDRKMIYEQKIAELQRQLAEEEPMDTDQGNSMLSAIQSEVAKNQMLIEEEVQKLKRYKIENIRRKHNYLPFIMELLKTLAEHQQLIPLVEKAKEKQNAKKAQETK
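Signal – fluorescence, ex 355 nm, em 460 nm · System – Proteasome-bound UCH37 · Input – 0.15 nM proteasome as dispensed · Timing – 30 min preincubation with enzyme, 25 min cleavage at room temperature · Read-out basis – percent inhibition of cleavage signal versus uninhibited and no-proteasome wells · Medium – Tris-HCl pH 7.4 with ATP-MgCl2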
NSD2 inh – NSD2 histone methyltransferase inhibitors, primary screen, biochemical, AlphaScreen, single concentration, set 2 | AID 743445, 2014 | inhibition, % at 12.5 µM | Histone-lysine N-methyltransferase NSD2 (Homo sapiens), O96028 | NSD2 peptide methylation, 120 min | 0.54% of 310,000 active; in the data active means inhibition above about 50%
SIRT5 inh – SIRT5 desuccinylase inhibitors, primary screen, biochemical, fluorescence imaging, single point, set 5; NAD-dependent protein deacylase sirtuin-5, mitochondrial (Homo sapiens), Q9NXA8; Purified SirT5, succinyl-peptide AMC, trypsin-coupled fluorescence; inhibition, % at 15 µM; 1.1% of 330,000 active; in the data active means inhibition above about 15%
The depositor's hits bear a star; . = no result shown; ! = not active in a repeat.

SMILES | FGF22 binding | Casp6 inh | UCH37 inh | NSD2 inh | SIRT5 inh
Cc1c(CCC(=O)O)c(=O)oc2c(C)c(OCc3cc4c(cc3Cl)OCO4)ccc12 | 0 | 43* | -2 | -3 | 6
C[C@H](CO)N1C[C@H](C)[C@@H](CN(C)S(=O)(=O)c2ccc3c(c2)OCCCO3)OCc2cn(nn2)CCCC1=O | 0 | 47*! | . | . | -1
CN(/C=C/C(=C/C=[N+](C)c1ccccc1)OCCCS(=O)(=O)[O-])c1ccccc1 | 0 | 8 | 21* | 4 | -2
O=C(CN1C(=O)NC2(CCCC2)C1=O)N1CCN(c2ccccc2O)CC1 | -1 | -2 | 1 | 3 | 18*
CCCn1c(N)c(Sc2ccc(C)cc2)c(=O)n(CCC)c1=O | 43* | -1 | 1 | -19 | 1
O=Cc1ccc(-n2cc(C=O)c3ccccc32)cc1 | 43* | 0 | 4 | 0 | 2
Cc1coc2c(C)c3oc(=O)c(CC(=O)N[C@@H](CC(C)C)C(=O)O)c(C)c3cc12 | 0 | 7 | -72 | -1 | -4
C[C@@H]1CN([C@@H](C)CO)C(=O)c2cc(C#CCN(C)C)cnc2O[C@@H]1CN(C)S(=O)(=O)c1ccccc1 | . | -3 | . | . | 1
CC1(C)N=C(N)NC(Nc2ccccc2Cl)=N1 | 43* | -3 | -1 | -1 | -1
Cc1ccc(-c2nc(-c3ccncc3)no2)cc1C | 0 | -1 | 1 | -4 | 6
Cc1cccc(C(C(N)=O)c2ncc(C(F)(F)F)cc2Cl)c1 (stereo not drawn) | 44* | -3 | 2 | -5 | -2
Cc1noc(C)c1S(=O)(=O)N(C)C[C@@H]1OCc2ccccc2-c2c(n(C)c3ccccc23)C(=O)N([C@@H](C)CO)C[C@@H]1C | 0 | -1 | . | . | -2
Cc1cc(C)c(C(=O)C(C)OC(=O)Cc2n[nH]c(=O)c3ccccc23)cc1C (stereo not drawn) | 0 | -2 | 0 | -1 | 15*
O=C(c1cc(-c2ccc(Cl)cc2Cl)on1)N1CCCC1 | 44* | -1 | 7 | 20 | .
CO[C@H]1CN(C)C(=O)c2cc(NS(=O)(=O)c3cn(C)cn3)ccc2OC[C@@H](C)N(CC2CC2)C[C@H]1C | 0 | 0 | . | . | -1
N#CCC(=O)Nc1ccc(C(F)(F)F)cc1N1CCOCC1 | 44* | -6 | 0 | . | -1
O=C(O)c1cccc(S(=O)(=O)Nc2ccc([N+](=O)[O-])cc2O)c1 | 0 | 0 | 9 | 16 | 2
C[C@@H]1CN([C@@H](C)CO)C(=O)c2cc(NC(=O)Nc3ccc(F)cc3)ccc2O[C@H]1CN(C)S(=O)(=O)c1ccc(Cl)cc1 | 0 | -1 | . | . | 8
CCC(C)NC(=O)C(Sc1ccccc1)c1ccccc1 (stereo not drawn) | 43* | -6 | 1 | 0 | -2
Cc1ccc(C(=O)N/N=C\c2ccc(OC(=O)c3cccc(F)c3)cc2)cn1 | 0 | 47* | . | -2 | 1
CCCN1C[C@@H](C)[C@H](OC)CN(C)C(=O)c2ccc(NC(=O)COC)cc2OC[C@@H]1C | 0 | 1 | . | . | 4
C[C@H](CO)N1C[C@H](C)[C@H](CN(C)Cc2ccccc2)Oc2cc(/C=C/c3ccccc3)ccc2S1(=O)=O | 0 | -2 | . | . | 21*
CC(C)=NNc1cc([N+](=O)[O-])cc2c1C(=O)N(C)S2=O (stereo not drawn) | 1 | 40* | 3 | 10 | -7
CC1CN(S(=O)(=O)c2cc(C(=O)NCCC3=CCCCC3)ccc2Cl)CC(C)O1 (stereo not drawn) | 0 | -2 | 5 | 0 | 4
O=C(NC(=S)Nc1ccc(S(=O)(=O)Nc2ccccc2)cc1)C1CC1 | 43* | 0 | 7 | 0 | 1
SMILES | FGF22 binding | Casp6 inh | UCH37 inh | NSD2 inh | SIRT5 inh
CC(=O)c1ccc(NC(=S)Nc2ccc(Br)c(Cl)c2)cc1 | 1.4* | -2 | 9 | -3 | .
N#Cc1ccccc1C=NNc1nc(-c2ccccc2)c2cc(Cl)ccc2n1 | . | . | -11 | . | .
C[C@@H]1CCCCO[C@H](CN(C)Cc2ccccc2)[C@H](C)CN([C@H](C)CO)C(=O)c2cc(NC(=O)c3ccncc3)ccc2O1 | 0 | 3 | . | . | 5
O=C(Cn1cnc2ccccc21)N/N=C/c1cccnc1 | 43* | -2 | . | 3 | 9
O=C(Oc1ccc(N(Cc2cccs2)C2=NS(=O)(=O)c3ccccc32)cc1)c1ccco1 | . | . | -1 | -6 | .
C[C@@H]1CCCCO[C@H](CN(C)C(=O)CCC(F)(F)F)[C@H](C)CN([C@H](C)CO)C(=O)c2cc(NC(=O)Cc3ccccc3)ccc2O1 | 0 | 0 | . | . | 2
OCCOCCn1c(C(CO)Nc2nc(-c3ccccc3Br)cs2)nc2ccccc21 (stereo not drawn) | 0 | 4 | 3 | . | 23*
Oc1ccc(/C=N/NC(=S)Nc2cccnc2)cc1 | 1.5* | 4 | . | 2 | 0
Oc1cccc2ccc(/C=C/c3c(F)cccc3Cl)nc12 | 43* | -1 | 5 | -2 | 0
COc1ccccc1C(=O)NNS(=O)(=O)c1ccc(F)cc1 | 0 | 1 | 2 | -2 | -1
Cc1ccccc1NCC(=O)N/N=C\c1ccc2c(c1)OCO2 | 44* | 0 | . | 1 | -1
COc1cccc(NC(=O)C(c2ccccc2)N2CCCC2)c1 (stereo not drawn) | 43* | 1 | 4 | -4 | -3
CC(C)(C)c1cc[n+](-c2[nH]c(=O)sc2C=N/N=C(\[O-])c2ccccc2)cc1 | . | . | 21* | . | .
O=C1Nc2ccc(Br)cc2C1=NN=CC1=C(N2CCOCC2)/C(=C\c2ccccc2)CC1 | . | . | 4 | . | .
COc1ccc(CN(C)C[C@H]2Oc3ccc(NC(=O)CCCCCC(=O)Nc4ccccc4N)cc3CC(=O)N([C@@H](C)CO)C[C@H]2C)cc1 | 0 | 0 | . | . | .
O=C(Cn1cnc(S(=O)(=O)N2CCCC2)c1)Nc1cccc(Br)c1 | 0 | -3 | 4 | 0 | 19*
Cc1cc(C)nc(NC(=S)Nc2ccc(Br)cc2Cl)c1 | 43* | -2 | 1 | -5 | 3
CN1c2ccc(-c3ccccc3F)cc2[C@H]2[C@H](CCN2C(=O)NC2CCCCC2)[C@@H]1CO | . | -1 | . | . | 4
CC1C2CCC(C2)C1OC(=O)c1ccccc1C(=O)O (stereo not drawn) | 44* | 2 | . | 3 | .
Cc1ccc(S(=O)(=O)N(C)C[C@H]2OCc3cn(nn3)CCCC(=O)N([C@@H](C)CO)C[C@H]2C)cc1 | 0 | 1 | . | . | -1
O=C(NC1CCCCC1)N1CC(=O)N2[C@H](CO)[C@@H](c3ccc(-c4cccnc4)cc3)[C@@H]2C1 | . | -1 | . | . | 2
Cc1ccc(SCC(O)=C(C#N)c2nc3ccccc3s2)cc1 | . | . | 1 | . | .
